Source: PubChem BioAssay (Broad Institute)
This is a sample that favours compounds with a hit; in the whole collection about 5.8% have one here.
T cruzi growth-1 – inhibitors of T. cruzi proliferation. T. cruzi beta-gal in NIH3T3, GalScreen luminescence, 90 h. inhibition, % at 8.34 µM. hit rate 5.9% among 77,000. AID 624255;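 active means mean inhibition above about 93%, with at least 55% of replicates each passing it, limit read from the data, passing the limit was not always enough; inconclusive means only one of those two conditions holds; inactive means neither condition holds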
Pf Dd2 inh – P. falciparum Dd2 growth inhibition; activity change, % at 10 µM; hit rate 2.3% among 94,000; AID 1159554; SYBR Green, 72 h; stronger effect = lower value; in the data active means activity change below about -80%; inconclusive means no clear call, values can overlap the other calls
IDH1 mut inh – blocks human IDH1 R132H reductase activity; O75874; diaphorase/resazurin fluorescence, 60 min; inhibition, % at 10 µM; hit rate 0.18% among 70,000; AID 624101; in the data active means inhibition above about 34%; inconclusive means no clear call, values can overlap the other calls; inactive means below about 11%
Target sequence (O75874 whole entry R132H): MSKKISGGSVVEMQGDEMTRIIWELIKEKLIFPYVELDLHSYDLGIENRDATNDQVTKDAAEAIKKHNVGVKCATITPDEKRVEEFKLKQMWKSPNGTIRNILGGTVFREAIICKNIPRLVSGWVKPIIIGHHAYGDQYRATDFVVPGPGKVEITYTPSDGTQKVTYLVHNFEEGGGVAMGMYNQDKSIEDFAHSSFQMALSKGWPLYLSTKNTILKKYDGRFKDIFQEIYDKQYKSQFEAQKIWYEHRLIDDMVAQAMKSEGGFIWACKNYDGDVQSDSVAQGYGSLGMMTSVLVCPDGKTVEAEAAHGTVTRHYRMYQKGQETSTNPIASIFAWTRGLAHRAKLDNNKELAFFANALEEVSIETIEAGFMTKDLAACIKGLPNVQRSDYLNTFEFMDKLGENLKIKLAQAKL
KDM4C inh – blocks human GASC-1 (KDM4C) demethylase activity | Q9H3R0 | hit rate 0.15% among 96,000 | GST-KDM4C 2-372, H3K9me3 peptide, LANCE TR-FRET | inhibition, % at 12.5 µM;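 active means mean replicate inhibition above about 25%, with at least 55% of replicates also reaching it, limit read from the data, passing the limit was not always enough; inconclusive means only one of those two conditions met; inactive means neither condition met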
Target sequence (Q9H3R0 2-372 limits assumed): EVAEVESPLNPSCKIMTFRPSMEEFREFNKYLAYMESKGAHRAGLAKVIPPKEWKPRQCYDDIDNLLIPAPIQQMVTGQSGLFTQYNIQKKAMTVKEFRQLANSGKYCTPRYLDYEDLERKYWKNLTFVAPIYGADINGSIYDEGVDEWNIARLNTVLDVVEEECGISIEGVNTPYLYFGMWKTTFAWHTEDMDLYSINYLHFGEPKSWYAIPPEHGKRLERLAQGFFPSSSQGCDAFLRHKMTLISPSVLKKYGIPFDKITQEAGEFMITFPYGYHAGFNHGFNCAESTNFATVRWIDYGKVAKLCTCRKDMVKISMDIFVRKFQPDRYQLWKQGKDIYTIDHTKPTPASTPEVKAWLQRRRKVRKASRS
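Test system – GST-tagged GASC-1 (JMJD2C) catalytic fragment, aa 2-372 · Medium – HEPES buffer, pH 7.5, plus ascorbate · Reagent – H3K9me3 peptide with Fe(II)/2OG · Compound – one test concentration per compound · Timing – 30 min reaction, 60 min detection, RT · Technique – TR-FRET with Eu antibody and ULight streptavidin, EDTA stop · Read-out basis – inhibition from TR-FRET ratio decrease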
T cruzi growth-2 – blocks T. cruzi growth in NIH3T3 host cells. shares compounds with T cruzi growth-1. T. cruzi beta-gal in NIH3T3, GalScreen luminescence, 90 h. inhibition, % at 8.35 µM. hit rate 72% among 5,600. AID 651739;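 active means mean replicate inhibition above about 95% and at least 55% of replicates individually reaching it, limit read from the data; inconclusive means only one of the two criteria is met; inactive means neither criterion is met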
T cruzi growth-3 – Trypanosoma cruzi proliferation inhibition | AID 651740 | T. cruzi beta-gal in NIH3T3, GalScreen luminescence, 90 h | hit rate 21% among 5,600 | shares compounds with T cruzi growth-1 | inhibition, % at 2.09 µM;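 active means mean inhibition above about 95%, with at least 55% of replicates also reaching it, limit read from the data; inconclusive means meets just one of the two conditions; inactive means meets neither condition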
3T3 cytotox – kills mouse NIH/3T3 fibroblasts | shares compounds with T cruzi growth-1 | NIH/3T3 viability, CellTiter-Glo ATP luminescence, 90 h | cytotoxicity (signal decrease), % at 8.35 µM | hit rate 14% among 5,600 | AID 651742;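 active means mean signal decrease across replicates above about 35% based on untreated-well scatter, with enough replicates individually passing, limit read from the data; inconclusive means no rule stated though some were filed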
NIH3T3 tox 2 – kills mouse NIH/3T3 fibroblasts. shares compounds with T cruzi growth-1. NIH/3T3 viability, CellTiter-Glo ATP luminescence, 90 h. inhibition, % at 24.9 µM. hit rate 56% among 5,600. AID 651744;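 active means mean loss of cell viability signal at or above a set limit, and enough replicates individually reaching it; inconclusive means meets only the mean limit or only the replicate share; inactive means meets neither condition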
Large screens that a line does not name were inactive (follow-up assays come after a bar, where shown); ! = a repeat was not active.

CO[C@@H]1CN(C)C(=O)c2cc(NC(=O)c3ccccc3F)ccc2OC[C@H](C)N(C(=O)c2ccccc2F)C[C@H]1C	none
C[C@@H]1CN([C@H](C)CO)C(=O)c2cc(NC(=O)c3ccncc3)ccc2O[C@H]1CN(C)S(=O)(=O)c1ccccc1	none
COCC#Cc1ccc2c(c1)O[C@@H](CN(C)Cc1ccncc1)[C@H](C)CN([C@@H](C)CO)S2(=O)=O	T cruzi growth-1 inconclusive | T cruzi growth-2 inactive | T cruzi growth-3 96.8 | 3T3 cytotox inactive | NIH3T3 tox 2 65.0
O=C(C1CC1)N1CC[C@@H]2[C@H](CO)Nc3ccc(-c4cccc(F)c4)cc3[C@@H]21	T cruzi growth-1 116 (no result: IDH1 mut inh) | T cruzi growth-2 104 | T cruzi growth-3 inactive | 3T3 cytotox inactive | NIH3T3 tox 2 inactive
CCS(=O)(=O)N1CCCCN2[C@H](CO)[C@@H](c3ccc(-c4ccccc4F)cc3)[C@@H]2C1	T cruzi growth-1 inconclusive (no result: IDH1 mut inh) | T cruzi growth-2 103 | T cruzi growth-3 inactive | 3T3 cytotox inactive | NIH3T3 tox 2 inactive
C[C@@H]1CN([C@@H](C)CO)C(=O)c2cc(N(C)C)ccc2O[C@@H](C)CCCCO[C@@H]1CN(C)Cc1ccc2c(c1)OCO2	T cruzi growth-1 101! (no result: IDH1 mut inh) | T cruzi growth-2 inconclusive | T cruzi growth-3 inactive | 3T3 cytotox inactive | NIH3T3 tox 2 inactive
COc1ccccc1-c1ccc2n(c1=O)C[C@H]1[C@H](CO)[C@@H](C(=O)Nc3nccs3)N(CC3CC3)[C@@H]21	T cruzi growth-1 inconclusive (no result: IDH1 mut inh) | T cruzi growth-2 inactive | T cruzi growth-3 inactive | 3T3 cytotox inactive | NIH3T3 tox 2 inactive
N#C[C@@H]1[C@@H](c2ccc(C#Cc3cccnc3)cc2)[C@@H](CO)N1C(=O)C1CC1	none (no result: IDH1 mut inh)
CN1C(=O)c2cc(NC(=O)Cc3cccs3)ccc2OC[C@H]2O[C@@H](CC(=O)NCCCN3CCOCC3)CC[C@@H]21	none (no result: IDH1 mut inh)
O=C(CC1CC1)N1CC[C@@H]2[C@H](CO)Nc3ccc(-c4cccc(F)c4)cc3[C@@H]21	none (no result: IDH1 mut inh)
COCC#Cc1ccc([C@@H]2[C@H](CO)N3CCCCN(Cc4cncnc4)C[C@@H]23)cc1	T cruzi growth-1 inconclusive (no result: IDH1 mut inh) | T cruzi growth-2 inconclusive | T cruzi growth-3 inactive | 3T3 cytotox inactive | NIH3T3 tox 2 inactive
Cc1ccc(-c2ccc3c(c2)O[C@H](CN(C)C(=O)C2CCC2)[C@H](C)CN([C@H](C)CO)S3(=O)=O)cc1	none
C[C@@H]1CCCCO[C@@H](CN(C)S(=O)(=O)c2ccc(F)cc2)[C@H](C)CN([C@H](C)CO)C(=O)c2cc(NC(=O)Nc3ccc(F)cc3)ccc2O1	T cruzi growth-1 100.0, Pf Dd2 inh -81.6 (no result: IDH1 mut inh) | T cruzi growth-2 104.1 | T cruzi growth-3 inactive | 3T3 cytotox inactive | NIH3T3 tox 2 inactive
C[C@H]1CN([C@@H](C)CO)C(=O)c2cccc(NC(=O)Nc3ccc(F)cc3)c2O[C@@H]1CN(C)S(=O)(=O)c1ccccc1	none
C[C@@H]1CN([C@H](C)CO)S(=O)(=O)c2ccc(C#Cc3ccccc3F)cc2O[C@H]1CN(C)C(=O)Cc1ccccc1	T cruzi growth-1 121.7 | T cruzi growth-2 102.6 | T cruzi growth-3 inactive | 3T3 cytotox inactive | NIH3T3 tox 2 103.7
C[C@H]1CN([C@@H](C)CO)S(=O)(=O)c2ccc(C#Cc3ccncc3)cc2O[C@H]1CN(C)C(=O)C1CC1	none (no result: IDH1 mut inh)
O=C(C1CCC1)N1CCCCN2[C@@H](CO)[C@@H](c3ccc(C#CC4(O)CCCC4)cc3)[C@@H]2C1	T cruzi growth-1 inconclusive (no result: IDH1 mut inh) | T cruzi growth-2 inactive | T cruzi growth-3 inactive | 3T3 cytotox inactive | NIH3T3 tox 2 inactive
CC(C)NC[C@H]1[C@@H](c2ccc(-c3ccccc3)cc2)[C@@H](CO)N1CC1CC1	none (no result: IDH1 mut inh)
Cc1ccc(-c2ccc3c(c2)O[C@@H](CN(C)Cc2cccnc2)[C@H](C)CN([C@H](C)CO)S3(=O)=O)cc1	T cruzi growth-1 118 | T cruzi growth-2 inconclusive | T cruzi growth-3 104 | 3T3 cytotox 80 | NIH3T3 tox 2 102
O=C(C[C@H]1CC[C@H]2[C@@H](COC[C@@H](O)CN2C(=O)Nc2cccc(Cl)c2)O1)N1CCCCC1	none (no result: IDH1 mut inh)
C[C@@H]1CN([C@H](C)CO)C(=O)c2c(c3ccccc3n2C)-c2ccccc2CO[C@@H]1CN(C)S(=O)(=O)c1cccc(F)c1	none (no result: IDH1 mut inh)
O=C(C[C@@H]1CC[C@H]2[C@@H](COC[C@@H](O)CN2Cc2cccc(-c3ccncc3)c2)O1)N1CCCCC1	none (no result: IDH1 mut inh)
C[C@H](CO)N1C[C@H](C)[C@H](CN(C)C(=O)Nc2ccc3c(c2)OCO3)OCCCC[C@H](C)Oc2ccc(NC(=O)Nc3ccc(F)cc3)cc2C1=O	T cruzi growth-1 104 (no result: IDH1 mut inh) | T cruzi growth-2 108 | T cruzi growth-3 inactive | 3T3 cytotox inactive | NIH3T3 tox 2 inactive
O=C(Nc1nccs1)[C@H]1[C@H](CO)[C@H]2Cn3c(ccc(-c4cccnc4)c3=O)[C@H]2N1CC1CCCC1	T cruzi growth-1 inconclusive (no result: IDH1 mut inh) | T cruzi growth-2 inactive | T cruzi growth-3 inactive | 3T3 cytotox inactive | NIH3T3 tox 2 54
C[C@H]1CCCCO[C@H](CN(C)S(=O)(=O)c2ccc(F)cc2)[C@@H](C)CN([C@@H](C)CO)C(=O)c2cc(NS(=O)(=O)c3ccc(Cl)cc3)ccc2O1	T cruzi growth-1 99 | T cruzi growth-2 98 | T cruzi growth-3 inactive | 3T3 cytotox inactive | NIH3T3 tox 2 inactive
CN1C(=O)c2cc(NC(=O)Nc3cccc(Cl)c3)ccc2OC[C@@H]2O[C@@H](CC(=O)O)CC[C@@H]21	none (no result: IDH1 mut inh)
Cc1ccc(-c2ccc([C@H]3[C@H]4CN(C(=O)c5ccc(F)cc5)CCCCN4[C@H]3CO)cc2)cc1	T cruzi growth-1 101.9 (no result: IDH1 mut inh) | T cruzi growth-2 103.2 | T cruzi growth-3 inactive | 3T3 cytotox inactive | NIH3T3 tox 2 103.2
C[C@@H]1CN([C@@H](C)CO)S(=O)(=O)c2ccc(C#Cc3ccccc3F)cc2O[C@H]1CN(C)C(=O)Cc1ccccc1	T cruzi growth-1 120.2 | T cruzi growth-2 101.9 | T cruzi growth-3 109.9 | 3T3 cytotox 55.6 | NIH3T3 tox 2 91.7
CCCNC(=O)N1[C@H](CO)[C@H](c2ccc(C3=CCCCC3)cc2)[C@@H]1C#N	none
COCC(=O)N1CCCCN2[C@H](CO)[C@H](c3ccc(-c4ccc(C)cc4)cc3)[C@H]2C1	T cruzi growth-1 101.6 (no result: IDH1 mut inh) | T cruzi growth-2 inactive | T cruzi growth-3 inactive | 3T3 cytotox inactive | NIH3T3 tox 2 28.7
Cc1ccc(S(=O)(=O)N2CC[C@@H]3[C@H](CO)Nc4ccc(C#Cc5ccccc5F)cc4[C@@H]32)cc1	none (no result: IDH1 mut inh)
COc1ccccc1NC(=O)N1CCCCN2[C@@H](CO)[C@H](c3ccc(-c4ccccc4)cc3)[C@@H]2C1	T cruzi growth-1 102.1 (no result: IDH1 mut inh, KDM4C inh) | T cruzi growth-2 99.5 | T cruzi growth-3 inactive | 3T3 cytotox 45.5 | NIH3T3 tox 2 103.5
CNC[C@@H]1Oc2cc(C#Cc3cccc(OC)c3)ccc2S(=O)(=O)N([C@H](C)CO)C[C@H]1C	T cruzi growth-1 106.0 | T cruzi growth-2 109.0 | T cruzi growth-3 inactive | 3T3 cytotox inactive | NIH3T3 tox 2 103.2
COc1cccc(-c2ccc3c(c2)[C@@H]2[C@@H](CCN2C(=O)Cc2ccncc2)[C@@H](CO)N3)c1	T cruzi growth-1 inconclusive (no result: IDH1 mut inh) | T cruzi growth-2 101 | T cruzi growth-3 inactive | 3T3 cytotox inactive | NIH3T3 tox 2 inactive
O=C(NC[C@@H]1CC[C@@H]2[C@@H](CN2C(=O)C2CCOCC2)O1)Nc1ccccc1Cl	none (no result: T cruzi growth-1, IDH1 mut inh, KDM4C inh)
CO[C@H]1CN(C)C(=O)c2ccc(NC(=O)Nc3ccccc3F)cc2OC[C@H](C)N(C)C[C@@H]1C	none
